Test [1] deals with Mus musculus. Nature of the test: Net log cell kill is an estimate of the number of cells that are killed by the compound was calculated at dose of 10 mg/kg on days 1,5,9. Type of test: functional.
Test [2] deals with Mus musculus. Nature of the test: Percent increase in life span was calculated by administering intraperitoneally the compound dose of 10 mg/kg on days 1,5 and 9. Conditions: ip.
In test [3] the test system is Mus musculus. Nature of the test: In vivo antitumor studies were carried out on mice bearing L1210 murine leukemia cells, by administering intraperitoneally the compound dose of 10 mg/kg on days 1,5 and 9. To be noted: route intraperitoneal.
The subject of test [4] is Mus musculus. Nature of the test: Net log cell kill is an estimate of the number of cells that are killed by the compound was calculated at dose of 2.7 mg/kg on days 1. Type of test: functional. A digest of the protocol: (§1)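 Net log cell kill in female CD2F1 mice given ip L1210 (1 × 10^5 cells, day 0) and iv tail-vein drug from day 1. It was calculated from treated-minus-control median day of death, less treatment duration, relative to tumor doubling time. Doubling time came from median days of death in titration groups of 10 mice implanted with 1 × 10^4 to 1 × 10^6 cells.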

The test system of test [5] is Mus musculus. Nature of the test: Net log cell kill is an estimate of the number of cells that are killed by the compound was calculated at dose of 1.8 mg/kg on days 1. In kind it is functional. Put shortly:
as §1

Test [6] has as its system Mus musculus. Nature of the test: Net log cell kill is an estimate of the number of cells that are killed by the compound was calculated at dose of 1.8 mg/kg on days 1,2. In kind it is functional. A digest of the protocol: as §1
Test [7] relates to Mus musculus. Nature of the test: Net log cell kill is an estimate of the number of cells that are killed by the compound was calculated at dose of 1.8 mg/kg on days 1,5,9. Type of test: functional. Put shortly: as §1
Test [8] concerns Mus musculus. Nature of the test: In vivo antitumor studies were carried out on mice bearing L1210 murine leukemia cells, by administering intravenously the compound dose of 4.0 mg/kg on days 1. In kind it is functional. Conditions: route intravenous. Put shortly:
(§2)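 Female CD2F1 mice (12-week-old, five per group) given 1 × 10^5 L1210 ascites cells ip on day 0; cells were first passaged ip in DBA/2 mice. From day 1, freshly made drug in 25 mM sodium phosphate pH 7.4 was given iv by tail vein at 0.01 mL/g. Mean survival days were compared with untreated mice by ANOVA and Newman-Keuls.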

Test [9] has as its system Mus musculus. Nature of the test: Percent increase in life span was calculated by administering intravenously the compound dose of 1.8 mg/kg on days 1,5 and 9. Conditions: route intravenous. Type of test: functional. Put shortly:
(§3)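 CD2F1 female mice bore ip L1210 (1 × 10^5 cells/mouse, day 0). Tail-vein iv dosing in 25 mM phosphate buffer pH 7.4 began on day 1. Percent increase in life span was calculated as (T − C)/C × 100, with T and C the median days of death for the treated and untreated groups.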

The test system of test [10] is Mus musculus. Nature of the test: Percent increase in life span was calculated by administering intravenously the compound dose of 1.8 mg/kg on days 1,8. In kind it is functional. Conditions: route intravenous. Put shortly: as §3
Test [11] relates to Mus musculus. Nature of the test: Percent increase in life span was calculated by administering intravenously the compound dose of 2.7 mg/kg on days 1. Conditions: route intravenous. Type of test: functional. Put shortly: as §3
Test [12] relates to Mus musculus. Nature of the test: Percent increase in life span was calculated by administering intravenously the compound dose of 2.7 mg/kg on days 1,2. Type of test: functional. To be noted: route intravenous. Put shortly:
as §3

The subject of test [13] is Mus musculus. Nature of the test: Percent increase in life span was calculated by administering intravenously the compound dose of 2.7 mg/kg on days 1,5 and 9. Type of test: functional. Conditions: route intravenous. Put shortly: as §3
For test [14], the system named is Mus musculus. Nature of the test: Percent increase in life span was calculated by administering intravenously the compound dose of 2.7 mg/kg on days 1,8. Type of test: functional. Conditions: route intravenous. A digest of the protocol: as §3
Test [15] has as its system Mus musculus. Nature of the test: Percent increase in life span was calculated by administering intravenously the compound dose of 4.0 mg/kg on days 1. In kind it is functional. Conditions: route intravenous. Put shortly: as §3
Test [16] deals with Mus musculus. Nature of the test: Percent increase in life span was calculated by administering intravenously the compound dose of 4.0 mg/kg on days 1,5 and 9. Conditions: route intravenous. In kind it is functional. A digest of the protocol:
as §3

Test [17] concerns Mus musculus. Nature of the test: Percent increase in life span was calculated by administering intravenously the compound dose of 4.0 mg/kg on days 1,8. In kind it is functional. To be noted: route intravenous. Put shortly:
as §3

The test system of test [18] is Mus musculus. Nature of the test: Percent increase in life span was calculated by administering intravenously the compound dose of 1.8 mg/kg on days 1. Conditions: route intravenous. In kind it is functional. Put shortly: as §3
Test [19] deals with Mus musculus. Nature of the test: Percent increase in life span was calculated by administering intravenously the compound dose of 1.8 mg/kg on days 1,2. In kind it is functional. Conditions: route intravenous. A digest of the protocol: as §3
Test [20] deals with Mus musculus. Nature of the test: Net log cell kill is an estimate of the number of cells that are killed by the compound was calculated at dose of 2.7 mg/kg on days 1,2. In kind it is functional. A digest of the protocol:
as §1

For test [21], the system named is Mus musculus. Nature of the test: Net log cell kill is an estimate of the number of cells that are killed by the compound was calculated at dose of 2.7 mg/kg on days 1,5,9. In kind it is functional. A digest of the protocol: as §1
Test [22] deals with Mus musculus. Nature of the test: Net log cell kill is an estimate of the number of cells that are killed by the compound was calculated at dose of 2.7 mg/kg on days 1,8. Type of test: functional. Put shortly:
as §1

The subject of test [23] is Mus musculus. Nature of the test: Net log cell kill is an estimate of the number of cells that are killed by the compound was calculated at dose of 4.0 mg/kg on days 1. In kind it is functional. A digest of the protocol: as §1
Test [24] concerns Mus musculus. Nature of the test: Net log cell kill is an estimate of the number of cells that are killed by the compound was calculated at dose of 4.0 mg/kg on days 1,8. In kind it is functional. A digest of the protocol: as §1
Test [25] deals with Mus musculus. Nature of the test: In vivo antitumor studies were carried out on mice bearing L1210 murine leukemia cells, by administering intravenously the compound dose of 1.8 mg/kg on days 1. In kind it is functional. Conditions: route intravenous. Put shortly:
as §2

The subject of test [26] is Mus musculus. Nature of the test: In vivo antitumor studies were carried out on mice bearing L1210 murine leukemia cells, by administering intravenously the compound dose of 1.8 mg/kg on days 1,2. In kind it is functional. To be noted: route intravenous. A digest of the protocol:
as §2

Test [27] has as its system Mus musculus. Nature of the test: In vivo antitumor studies were carried out on mice bearing L1210 murine leukemia cells, by administering intravenously the compound dose of 1.8 mg/kg on days 1,5 and 9. In kind it is functional. To be noted: route intravenous. Put shortly: as §2
For test [28], the system named is Mus musculus. Nature of the test: In vivo antitumor studies were carried out on mice bearing L1210 murine leukemia cells, by administering intravenously the compound dose of 1.8 mg/kg on days 1,8. Type of test: functional. To be noted: route intravenous. Put shortly:
as §2

Test [29] relates to Mus musculus. Nature of the test: In vivo antitumor studies were carried out on mice bearing L1210 murine leukemia cells, by administering intravenously the compound dose of 2.7 mg/kg on days 1. Conditions: route intravenous. Type of test: functional. A digest of the protocol:
as §2

The subject of test [30] is Mus musculus. Nature of the test: In vivo antitumor studies were carried out on mice bearing L1210 murine leukemia cells, by administering intravenously the compound dose of 2.7 mg/kg on days 1,2. Type of test: functional. To be noted: route intravenous. A digest of the protocol:
as §2

For test [31], the system named is Mus musculus. Nature of the test: In vivo antitumor studies were carried out on mice bearing L1210 murine leukemia cells, by administering intravenously the compound dose of 2.7 mg/kg on days 1,5 and 9. In kind it is functional. Conditions: route intravenous. A digest of the protocol: as §2
Test [32] relates to Mus musculus. Nature of the test: In vivo antitumor studies were carried out on mice bearing L1210 murine leukemia cells, by administering intravenously the compound dose of 4.0 mg/kg on days 1,2. In kind it is functional. To be noted: route intravenous. A digest of the protocol:
as §2

The test system of test [33] is Mus musculus. Nature of the test: In vivo antitumor studies were carried out on mice bearing L1210 murine leukemia cells, by administering intravenously the compound dose of 4.0 mg/kg on days 1,5 and 9. Type of test: functional. Conditions: route intravenous. A digest of the protocol: as §2
In test [34] the test system is Mus musculus. Nature of the test: In vivo antitumor studies were carried out on mice bearing L1210 murine leukemia cells, by administering intravenously the compound dose of 4.0 mg/kg on days 1,8. In kind it is functional. Conditions: route intravenous. Put shortly:
as §2

For test [35], the system named is Mus musculus. Nature of the test: In vivo antitumor studies were carried out on mice bearing L1210 murine leukemia cells, by administering intravenously the compound dose of 6.0 mg/kg on days 1. In kind it is functional. To be noted: route intravenous. Put shortly:
as §2

The test system of test [36] is Mus musculus. Nature of the test: In vivo antitumor studies were carried out on mice bearing L1210 murine leukemia cells, by administering intravenously the compound dose of 2.7 mg/kg on days 1,8. In kind it is functional. Conditions: route intravenous. Put shortly:
as §2

As usually defined, the ILS is how much longer treated animals lived than controls.

With `S=P(N1CC1)(N1CC1)N1CC1` [THIOTEPA], the NLCK in the test with Mus musculus [1] is 1. For the same compound, the ILS at 10 mg/kg with Mus musculus [2] is 114%. In addition, in the test on Mus musculus [3], the Mean survival worked out at 15.3 days.

For the compound `C(CCNCCCN1CC1)CNCCCN1CC1`, the NLCK with Mus musculus [4] was 3; in the test on Mus musculus [5] it was 4; in the test with Mus musculus [6], 6; with Mus musculus [7], 2; in the test on Mus musculus [20], 6; in the test on Mus musculus [21], 4. Also, the values for the NLCK with Mus musculus [22], in the test with Mus musculus [23] and in the test with Mus musculus [24] were 2, 4 and 4, respectively. In the test on Mus musculus [8], this compound showed a Life span of 11 days. Further, the ILS at 1.8 mg/kg is 143% in the test with Mus musculus [9], 86% in the test on Mus musculus [10], 57% in the test with Mus musculus [18] and 100% with Mus musculus [19]. Further, the ILS at 2.7 mg/kg was 42% in the test on Mus musculus [11], 100% with Mus musculus [12], 171% in the test on Mus musculus [13] and 129% in the test with Mus musculus [14]. Also, the figures for the ILS at 4 mg/kg in the test with Mus musculus [15], with Mus musculus [16] and with Mus musculus [17] were 57%, 14% and 157%, respectively. Also, the Mean survival in the test with Mus musculus [25] is 10.8 days; in the test with Mus musculus [26], 14.8 days; in the test with Mus musculus [27], 17.4 days; in the test with Mus musculus [28], 12.6 days; in the test on Mus musculus [29], 10.4 days; with Mus musculus [30], 13.2 days. Besides, the Mean survival in the test on Mus musculus [31] is 18.8 days; in the test with Mus musculus [32], 5.4 days; with Mus musculus [33], 11 days; with Mus musculus [34], 17.2 days; with Mus musculus [35], 6.8 days; with Mus musculus [36], 15.2 days.

The record behind these values is ChEMBL document CHEMBL1129299, “Synthesis and antitumor evaluation of a highly potent cytotoxic DNA cross-linking polyamine analogue, 1,12-diaziridinyl-4,9-diazadodecane” (1996).
